According to ChEMBL document CHEMBL1131259, “Synthesis and evaluation of diphenyl phosphonate esters as inhibitors of the trypsin-like granzymes A and K and mast cell tryptase” (J Med Chem, 1998):
Activity calls are given as the source filed them. The calls are words filed in the database; no cut-off is given here.

How the values were obtained:
[1] = target: T1, Granzyme A (Homo sapiens) (UniProt P12544); experiment: Inhibition of human granzyme A
T1 sequence (whole entry): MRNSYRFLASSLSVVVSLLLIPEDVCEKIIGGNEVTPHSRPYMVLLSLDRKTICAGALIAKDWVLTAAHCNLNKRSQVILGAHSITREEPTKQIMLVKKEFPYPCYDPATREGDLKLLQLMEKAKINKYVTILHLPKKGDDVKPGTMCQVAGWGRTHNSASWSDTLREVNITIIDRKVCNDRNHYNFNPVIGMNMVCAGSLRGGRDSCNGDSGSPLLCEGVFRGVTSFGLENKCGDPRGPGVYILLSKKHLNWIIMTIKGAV
Procedure, shortened: (§1)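 Recombinant human and rat granzyme A, incubated with inhibitor (1.0–450 μM) at 25 °C in 0.1 M Hepes, 0.01 M CaCl2, pH 7.5 (7.6% DMSO). Timed aliquots were read for residual activity on Cbz-Arg-SBzl with DTNB at 405 nm. k_obs came from ln vt/vo vs time over 5–10 points and 2–3 half-lives, two k_obs per inhibitor. DMSO controls were run.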

[2] = target: T2, Tryptase (Homo sapiens) (UniProt Q9BZJ3+Q15661+Q9NRR2); experiment: Inhibition of mast cell tryptase; format: protein assay
Procedure, shortened: (§2)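 Human lung mast cell tryptase, high-molecular-weight form, heparin-free, active sites titrated with MUGB. Incubated with inhibitor at 25 °C in 0.1 M Hepes, 10% glycerol, 10 mM heparin, pH 7.5 (7.1% DMSO). […] DMSO controls were run.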

[3] = target: T3, Serine protease 1 (Bos taurus) (UniProt P00760); experiment: Inhibition of bovine trypsin
T3 sequence (whole entry): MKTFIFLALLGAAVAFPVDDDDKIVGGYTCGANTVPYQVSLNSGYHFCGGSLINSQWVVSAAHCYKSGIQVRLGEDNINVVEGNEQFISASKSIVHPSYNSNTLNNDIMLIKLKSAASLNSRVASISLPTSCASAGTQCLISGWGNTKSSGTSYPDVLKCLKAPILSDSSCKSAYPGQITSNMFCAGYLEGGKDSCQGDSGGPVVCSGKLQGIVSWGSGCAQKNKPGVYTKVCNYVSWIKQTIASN
Procedure, shortened: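 Irreversible inhibition assayed by incubation at 25 °C in 0.1 M Hepes, 0.01 M CaCl2, pH 7.5 (2% DMSO), inhibitor 1.0–450 μM. Timed aliquots were read for residual activity on Cbz-Arg-SBzl with DTNB at 410 nm. Pseudo-first-order k_obs came from ln vt/vo vs time, using 5–10 points over 2–3 half-lives, three k_obs per inhibitor. DMSO-only controls were run. For no-inhibition lines, none was seen after 25 min.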

[4] = target: T4, Granzyme K (Rattus norvegicus) (UniProt P49864); experiment: Inhibition of rat granzyme K
T4 sequence (whole entry): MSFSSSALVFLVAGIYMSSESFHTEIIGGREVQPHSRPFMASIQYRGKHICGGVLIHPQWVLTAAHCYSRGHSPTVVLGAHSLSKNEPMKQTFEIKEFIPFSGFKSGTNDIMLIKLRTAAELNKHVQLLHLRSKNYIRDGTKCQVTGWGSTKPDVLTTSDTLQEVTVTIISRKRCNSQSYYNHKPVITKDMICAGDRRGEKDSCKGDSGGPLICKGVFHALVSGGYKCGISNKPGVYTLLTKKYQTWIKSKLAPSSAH
Procedure, shortened: (§3)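 Native rat granzyme K, purified by size-exclusion in 1 M NaCl then MonoS cation exchange. Incubated with inhibitor (1.0–450 μM) at 25 °C in 0.1 M Hepes, 0.01 M CaCl2, pH 7.5 (7.1% DMSO). Timed aliquots were read for residual activity on Cbz-Arg-SBzl with DTNB at 405 nm. k_obs came from ln vt/vo vs time, one or two per inhibitor. For no-inhibition lines, none was seen after 25 min.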

[5] = target: T2, Tryptase (Homo sapiens); experiment: Compound was evaluated to inhibit mast cell tryptase; No inhibition; format: protein assay; procedure, shortened: as §2
[6] = target: T5, Granzyme A (Rattus norvegicus) (UniProt Q8CJF4); experiment: Inhibition of rat granzyme A.; procedure, shortened: as §1
T5 sequence (whole entry): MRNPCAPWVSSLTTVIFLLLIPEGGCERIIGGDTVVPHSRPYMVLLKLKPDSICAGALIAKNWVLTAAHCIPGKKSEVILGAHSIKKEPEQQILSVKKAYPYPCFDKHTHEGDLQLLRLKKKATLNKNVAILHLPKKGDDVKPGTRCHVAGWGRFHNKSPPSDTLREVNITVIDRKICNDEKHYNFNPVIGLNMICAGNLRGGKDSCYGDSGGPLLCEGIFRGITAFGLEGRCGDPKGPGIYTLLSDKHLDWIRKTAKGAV

[7] = target: T4, Granzyme K (Rattus norvegicus); experiment: Compound was evaluated to inhibit rat granzyme K; No inhibition; procedure, shortened: as §3

| Compound | kobs/[I] (second-order inactivation rate constant) [1] [M⁻¹ s⁻¹] | kobs/[I] (second-order inhibition rate constant) [2] [M⁻¹ s⁻¹] | K obs / 1 [3] [M⁻¹ s⁻¹] | kobs/[I] (second-order inactivation rate constant) [4] [M⁻¹ s⁻¹] | K obs / 1 [5] | K obs / 1 [6] [M⁻¹ s⁻¹] | K obs / 1 [7] |
| --- | --- | --- | --- | --- | --- | --- | --- |
| N=C(N)c1ccc(C(NC(=O)[C@@H]2CCCN2C(=O)CCc2ccccc2)P(=O)(Oc2ccccc2)Oc2ccccc2)cc1 (stereo partly drawn) | 1510 | 0.4 | 1520 | 50 | – | – | – |
| NC(N)c1ccc(C(NC(=O)c2cccc(Oc3ccccc3)c2)P(=O)(Oc2ccccc2)Oc2ccccc2)cc1 (stereo not drawn) | 340 | – | 50 | 1 | inactive | 470 | – |
| NCCCCC(NC(=O)OCc1ccccc1)P(=O)(Oc1ccccc1)Oc1ccccc1 (stereo not drawn) | 1210 | 89 | 6240 | 23 | – | – | – |
| NC(N)c1ccc(C(NC(=O)c2ccccc2Oc2ccccc2)P(=O)(Oc2ccccc2)Oc2ccccc2)cc1 (stereo not drawn) | 540 | 0.4 | 670 | 1 | – | 340 | – |
| C[C@H](NC(=O)[C@@H](CC(=O)OC(C)(C)C)NC(=O)OCc1ccccc1)C(=O)NC(c1ccc(C(=N)N)cc1)P(=O)(Oc1ccccc1)Oc1ccccc1 (stereo partly drawn) | 280 | 3 | 2000 | – | – | – | inactive |
| N=C(N)c1ccc(C(NC(=O)/C=C/c2ccccc2)P(=O)(Oc2ccccc2)Oc2ccccc2)cc1 (stereo not drawn) | 400 | 0.3 | 110 | 3 | – | 340 | – |
| NC(N)c1ccc(C(NC(=O)[C@@H]2CCCN2C(=O)CNS(=O)(=O)Cc2ccccc2)P(=O)(Oc2ccccc2)Oc2ccccc2)cc1 (stereo partly drawn) | 3650 | 2 | 37100 | 87 | – | – | – |
| C[C@H](NC(=O)[C@@H](C)NC(=O)CCC(=O)O)C(=O)NC(c1ccc(C(=N)N)cc1)P(=O)(Oc1ccccc1)Oc1ccccc1 (stereo partly drawn) | 260 | 0.7 | 640 | 0.3 | – | – | – |
| C[C@H](NC(=O)[C@@H](Cc1ccccc1)NC(=O)OCc1ccccc1)C(=O)NC(c1ccc(C(N)N)cc1)P(=O)(Oc1ccccc1)Oc1ccccc1 (stereo partly drawn) | 1770 | 4 | 3010 | 4.2 | – | – | – |
| N=C(N)c1ccc(C(NC(=O)/C=C/c2cccs2)P(=O)(Oc2ccccc2)Oc2ccccc2)cc1 (stereo not drawn) | 740 | 1 | 300 | 4 | – | 430 | – |
| CC(C)[C@H](NC(=O)OCc1ccccc1)C(=O)NC(c1ccc(C(=N)N)cc1)P(=O)(Oc1ccccc1)Oc1ccccc1 (stereo partly drawn) | 6.7 | 21.2 | 41 | 0.7 | – | – | – |
| NC(N)c1ccc(C(NC(=O)OCc2cccc3ccccc23)P(=O)(Oc2ccccc2)Oc2ccccc2)cc1 (stereo not drawn) | 160 | – | 30 | 12 | inactive | 90 | – |
| N=C(N)c1ccc(C(NC(=O)[C@@H]2CCCN2C(=O)CC(c2ccccc2)c2ccccc2)P(=O)(Oc2ccccc2)Oc2ccccc2)cc1 (stereo partly drawn) | 250 | – | 2660 | 1830 | inactive | – | – |
| C[C@H](NC(=O)[C@H]1CCCN1C(=O)OCc1ccccc1)C(=O)NC(c1ccc(C(=N)N)cc1)P(=O)(Oc1ccccc1)Oc1ccccc1 (stereo partly drawn) | 380 | 1 | 240 | 5 | – | – | – |
| CC(C)(C)OC(=O)N[C@H](Cc1ccccc1)C(=O)N1CCC[C@H]1C(=O)NC(c1ccc(C(N)N)cc1)P(=O)(Oc1ccccc1)Oc1ccccc1 (stereo partly drawn) | 170 | 0.4 | 130 | 56 | – | – | – |
| C[C@@H](O)[C@H](NC(=O)OCc1ccccc1)C(=O)NC(c1ccc(C(=N)N)cc1)P(=O)(Oc1ccccc1)Oc1ccccc1 (stereo partly drawn) | 2220 | – | 97 | 3 | inactive | – | – |
| N=C(N)c1ccc(C(NC(=O)CCC(=O)O)P(=O)(Oc2ccccc2)Oc2ccccc2)cc1 (stereo not drawn) | 857 | 0.2 | 45 | 0.3 | – | – | – |
| C[C@H](NC(=O)[C@@H](C)NC(=O)OCc1ccccc1)C(=O)NC(c1ccc(C(=N)N)cc1)P(=O)(Oc1ccccc1)Oc1ccccc1 (stereo partly drawn) | 820 | 2 | 3620 | 5 | – | 480 | – |
| N=C(N)c1ccc(C(NC(=O)[C@H](CCCCN)NC(=O)OCc2ccccc2)P(=O)(Oc2ccccc2)Oc2ccccc2)cc1 (stereo partly drawn) | 30 | – | 30 | 1 | inactive | 15 | – |
| N=C(N)c1ccc(C(NC(=O)[C@@H]2CCCN2C(=O)c2ccccc2Oc2ccccc2)P(=O)(Oc2ccccc2)Oc2ccccc2)cc1 (stereo partly drawn) | 610 | 0.9 | 7760 | 60 | – | – | – |
| N=C(N)c1ccc(C(NC(=O)[C@@H]2CCCN2C(=O)OCc2ccccc2)P(=O)(Oc2ccccc2)Oc2ccccc2)cc1 (stereo partly drawn) | 790 | 1.2 | 910 | 34 | – | – | – |
| N=C(N)c1ccc(CC(NC(=O)OCc2ccccc2)P(=O)(Oc2ccccc2)Oc2ccccc2)cc1 (stereo not drawn) | 2750 | 17 | 24 | 2.1 | – | – | – |
| C[C@H](NC(=O)[C@@H](CC(=O)O)NC(=O)OCc1ccccc1)C(=O)NC(c1ccc(C(=N)N)cc1)P(=O)(Oc1ccccc1)Oc1ccccc1 (stereo partly drawn) | 240 | 0.7 | 2550 | 6 | – | – | – |
| N=C(N)c1ccc(C(NC(=O)/C=C/c2ccco2)P(=O)(Oc2ccccc2)Oc2ccccc2)cc1 (stereo not drawn) | 1740 | – | 360 | 32 | inactive | 1740 | – |
| NCCCCCC(NC(=O)OCc1ccccc1)P(=O)(Oc1ccccc1)Oc1ccccc1 (stereo not drawn) | 23 | 0.7 | 21 | 1.1 | – | – | – |
| C[C@H](NC(=O)OCc1ccccc1)C(=O)N[C@H](C)C(=O)N[C@@H](C)C(=O)NC(c1ccc(C(N)N)cc1)P(=O)(Oc1ccccc1)Oc1ccccc1 (stereo partly drawn) | 730 | 2 | 1780 | 7 | – | 590 | – |
